Molecules are shown by their SMILES. In brackets after ≈: the same amount, converted by molar mass.

Experiment [1] deals with Mycobacterium tuberculosis. The experiment is described as follows: Antimycobacterial activity against Mycobacterium tuberculosis H37Rv ATCC 27294 after 7 days by Microplate Alamar blue assay. It counts as functional. The conditions noted are these: H37Rv ATCC 27294, 168 h. An outline of the steps: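 DMSO stocks diluted in Middlebrook 7H9 with OADC to final 0.15–250 µg/mL. Inoculum matched to McFarland No. 1, diluted 1:25, then added with compound in 96-well plates. Triplicates incubated 7 days at 37 °C, then resazurin added. Fluorescence read at 530/590 nm. MIC = lowest concentration giving 90% growth inhibition. Isoniazid standard run each time.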

Experiment [2] has as its system J774. The experiment is described as follows: Cytotoxicity against mouse J774 cells after 24 hrs. It counts as cell-based. The conditions noted are these: J774, 24 h. An outline of the steps: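 J774 cells kept in RPMI with 10% FBS at 37 °C, 5% CO2, then seeded and allowed to adhere for 24 h. Exposed 24 h to compound at 625 down to 0.6 (twofold series). Resazurin added for 6 h and fluorescence read at 530/590 nm. IC50 taken as concentration giving 50% viability relative to control.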

As usually defined, the MIC is the lowest concentration that inhibits growth of the organism. A lower MIC goes with inhibition by little substance. For the molecule `NS(=O)(=O)c1ccc(N2C(=O)c3ccccc3C2=O)cc1`, the minimum inhibitory concentration (MIC) in experiment [1] was greater than 250 µg/mL.

The molecule `NNC(=O)c1ccncc1` [ISONIAZID] registered an MIC in experiment [1] of 0.02 µg/mL (≈ 0.146 µM).

A word on the IC50: it is the midpoint of a concentration-inhibition curve. In experiment [1], `O=C1c2ccccc2C(=O)N1c1ccc(S(=O)(=O)Nc2ncccn2)cc1` registered a minimum inhibitory concentration (MIC) of 3.9 µg/mL (≈ 10.3 µM). In experiment [2], this molecule yielded a concentration for half-maximal inhibition (IC50) of 312 µg/mL (≈ 822 µM).

On to `O=C1c2ccccc2C(=O)N1c1ccc(S(=O)(=O)c2ccc(N3C(=O)c4ccccc4C3=O)cc2)cc1`, for which, in experiment [1], the minimal inhibitory concentration (MIC) is greater than 250 µg/mL.

Turning to `N=C(N)NS(=O)(=O)c1ccc(N2C(=O)c3ccccc3C2=O)cc1`, 125 µg/mL (≈ 363 µM) was the least that counted as inhibitory in experiment [1] (MIC).

As for `Cc1cc(C)nc(NS(=O)(=O)c2ccc(N3C(=O)c4ccccc4C3=O)cc2)n1`, the minimal inhibitory concentration (MIC) in experiment [1] is greater than 250 µg/mL.

As to `Nc1ccc(S(=O)(=O)c2ccc(N3C(=O)c4ccccc4C3=O)cc2)cc1`, the MIC in experiment [1] is 7.8 µg/mL (≈ 20.6 µM). The molecule further registered a half-inhibitory concentration (IC50) in experiment [2] of 312 µg/mL (≈ 826 µM).

With `COc1cnc(NS(=O)(=O)c2ccc(N3C(=O)c4ccccc4C3=O)cc2)nc1`, the MIC in experiment [1] was greater than 250 µg/mL.

As to `Cc1ccnc(NS(=O)(=O)c2ccc(N3C(=O)c4ccccc4C3=O)cc2)n1`, the minimum inhibitory concentration (MIC) in experiment [1] is greater than 250 µg/mL.

Molecule `O=C1c2ccccc2C(=O)N1c1ccc(S(=O)(=O)Nc2ccccn2)cc1` returned a minimal inhibitory concentration (MIC) in experiment [1] greater than 250 µg/mL.

In experiment [1], `O=C(NN1C(=O)c2ccccc2C1=O)c1ccncc1` returned an MIC of 5 µg/mL (≈ 18.7 µM). Further, the half-inhibitory concentration (IC50) in experiment [2] came out at 625 µg/mL (≈ 2340 µM).

The molecule `Cc1cc(NS(=O)(=O)c2ccc(N3C(=O)c4ccccc4C3=O)cc2)no1` displayed an MIC in experiment [1] of 125 µg/mL (≈ 326 µM).

For the origin of these results see ChEMBL document CHEMBL1137768, “Synthesis and in vitro anti Mycobacterium tuberculosis activity of a series of phthalimide derivatives” (Bioorg Med Chem, 2009).
